Common to all, as to format: functional
Experiment [1] concerns Pseudomonas aeruginosa. In words: Minimum inhibitory concentration against Pseudomonas aeruginosa ATCC 27853. In short, it runs like this:
(§1)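 Broth MIC determination: serial 2-fold dilutions in Mueller-Hinton broth by standard methodology; the lowest concentration inhibiting growth is reported as the MIC, in nmol/mL.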

The subject of experiment [2] is Proteus vulgaris. In words: Minimum inhibitory concentration against Proteus vulgaris 1028 BC (Class Ic beta-lactamase overproducer). In short, it runs like this:
as §1

The test system of experiment [3] is Pseudomonas aeruginosa. In words: Evaluated for the minimum inhibitory concentration against Pseudomonas aeruginosa 18S/H (Class Id beta-lactamase overproducer). In short, it runs like this: (§2)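 MIC by serial 2-fold dilution in Mueller-Hinton broth; results given as minimum inhibitory concentrations (nmol/mL).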
In experiment [4] the test system is Streptococcus pneumoniae. As to the kind of experiment: Minimum inhibitory concentration against Streptococcus pneumoniae 6301. Summed up:
as §1

Experiment [5] deals with Staphylococcus aureus. As to the kind of experiment: Minimum inhibitory concentration against Staphylococcus aureus 95 (Methicillin-resistant, high-level beta-lactamase producer). Summed up:
(§3)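 Serial 2-fold broth dilution in Mueller-Hinton broth, run by standard methodology; read-out is the minimum inhibitory concentration (MIC).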

Experiment [6] relates to Proteus vulgaris. In words: Evaluated for the minimum inhibitory concentration against Proteus vulgaris 1028 BC (Class Ic beta-lactamase overproducer. Summed up:
as §2

Experiment [7] deals with Streptococcus pyogenes. In words: Minimum inhibitory concentration against Streptococcus pyogenes 4. In short, it runs like this: as §1
Experiment [8] deals with Pseudomonas aeruginosa. As to the kind of experiment: Evaluated for the minimum inhibitory concentration against Pseudomonas aeruginosa 18S/H ( Class Id beta-lactamase overproducer). Summed up: as §2
In experiment [9] the test system is Escherichia coli. In words: Evaluated for the minimum inhibitory concentration against Escherichia coli UB 1005. Summed up: as §2
For experiment [10], the system named is Citrobacter freundii. In words: In vitro antibacterial activity was determined against Citrobacter freundii BS-16. Summed up: as §2
Experiment [11] relates to Escherichia coli. In words: In vitro antibacterial activity was determined against Escherichia coli UB 1005. In short, it runs like this:
as §2

The subject of experiment [12] is Enterobacter cloacae. In words: In vitro antibacterial activity was determined against Enterobacter cloacae P99. Summed up:
as §2

Experiment [13] has as its system Escherichia coli. As to the kind of experiment: In vitro antibacterial activity was determined against Escherichia coli TEM-1 (TEM-1 (class IIIa) beta-lactamase producer). Summed up: as §2
The subject of experiment [14] is Proteus mirabilis. As to the kind of experiment: In vitro antibacterial activity was determined against Proteus mirabilis 90. In short, it runs like this: as §2
Experiment [15] deals with Proteus vulgaris. As to the kind of experiment: In vitro antibacterial activity was determined against Proteus vulgaris 1028 BC ( Class Ic beta-lactamase overproducer. In short, it runs like this: as §2
In experiment [16] the test system is Serratia marcescens. In words: In vitro antibacterial activity was determined against Serratia marcescens 1071. In short, it runs like this: as §1
For experiment [17], the system named is Staphylococcus aureus. As to the kind of experiment: In vitro antibacterial activity was determined against Staphylococcus aureus 1059B ( inducible, high level beta-lactamase producer). Summed up:
as §1

Experiment [18] has as its system Staphylococcus aureus. In words: In vitro antibacterial activity was determined against Staphylococcus aureus ATCC 29213 ( inducible, low level beta-lactamase producer). Summed up:
as §1

The test system of experiment [19] is Streptococcus pneumoniae. In words: In vitro antibacterial activity was determined against Streptococcus pneumoniae 6301. In short, it runs like this:
as §1

The subject of experiment [20] is Streptococcus pyogenes. As to the kind of experiment: In vitro antibacterial activity was determined against Streptococcus pyogenes 4. In short, it runs like this:
as §1

Experiment [21] has as its system Pseudomonas aeruginosa. In words: In vitro antibacterial activity was determined against Pseudomonas aeruginosa ATCC 27853. Summed up:
as §1

Experiment [22] has as its system Enterococcus faecalis. In words: In vitro antibacterial activity was determined against Enterococcus faecalis ATCC 29212. In short, it runs like this:
as §2

The test system of experiment [23] is Pseudomonas aeruginosa. In words: In vitro antibacterial activity was determined against Pseudomonas aeruginosa 18S/H ( Class Id beta-lactamase overproducer). In short, it runs like this: as §1
Experiment [24] concerns Staphylococcus aureus. As to the kind of experiment: In vitro antibacterial activity was determined against Staphylococcus aureus 95 (Methicillin-resistant, high-level beta-lactamase producer). Summed up: as §3
Experiment [25] deals with Proteus vulgaris. As to the kind of experiment: Evaluated for the minimum inhibitory concentration against Proteus vulgaris 1028 BC. Summed up: as §3
In experiment [26] the test system is Enterobacter cloacae. In words: Evaluated for the minimum inhibitory concentration against Enterobacter cloacae P99 ( Class Ia beta-lactamase overproducer). Summed up: as §2

Values after ≈ are worked out from the molar mass of the structure shown.

Turning to `CCn1cc(C(=O)OCC2=C(C(=O)O)N3C(=O)[C@@H](NC(=O)Cc4cccs4)C3SC2)c(=O)c2cc(F)c(N3CCN(C=O)CC3)cc21` (stereo partly drawn), the MIC was greater than 128 µg/mL in [1]; 4 µg/mL (≈ 5.85 µM) in experiment [2]; 16 µg/mL (≈ 23.4 µM) in experiment [3]; 0.063 µg/mL (≈ 0.0921 µM) in experiment [4]; 4 µg/mL (≈ 5.85 µM) in [5].
Consider `O=C(O)c1cn(-c2ccc(F)cc2)c2cc3c(cc2c1=O)OCO3`, for which the MIC in experiment [6] was 0.5 µg/mL (≈ 1.53 µM); in experiment [3], 0.5 µg/mL (≈ 1.53 µM); in [4], 64 µg/mL (≈ 196 µM); in experiment [7] it was greater than 128 µg/mL; in experiment [5], 1 µg/mL (≈ 3.06 µM).
On to `CCn1cc(C(=O)OCC2=C(C(=O)O)N3C(=O)[C@@H](NC(=O)Cc4cccs4)C3SC2)c(=O)c2cc3c(cc21)OCO3` (stereo partly drawn), for which the MIC in experiment [1] is greater than 128 µg/mL; in [2], 0.25 µg/mL (≈ 0.418 µM); in [3], 8 µg/mL (≈ 13.4 µM); in experiment [5], 4 µg/mL (≈ 6.69 µM).
Take `CCn1cc(C(=O)OCC2=C(C(=O)O)N3C(=O)[C@@H](NC(=O)COc4ccccc4)C3SC2)c(=O)c2cc(F)c(-n3cccc3)cc21` (stereo partly drawn): the MIC is greater than 128 µg/mL in experiment [1]; 16 µg/mL (≈ 24.7 µM) in experiment [2]; 128 µg/mL (≈ 198 µM) in experiment [3]; 2 µg/mL (≈ 3.09 µM) in [4]; 2 µg/mL (≈ 3.09 µM) in experiment [7]; 0.5 µg/mL (≈ 0.773 µM) in experiment [5].
On to `CCn1cc(C(=O)OCC2=C(C(=O)O)N3C(=O)[C@@H](NC(=O)COc4ccccc4)C3SC2)c(=O)c2cc(F)c(N3CCCC3)cc21` (stereo partly drawn), for which the MIC in experiment [1] is greater than 128 µg/mL; in experiment [6], 32 µg/mL (≈ 49.2 µM); in experiment [3], 32 µg/mL (≈ 49.2 µM); in experiment [4], less than 0.008 µg/mL; in [5], 0.5 µg/mL (≈ 0.768 µM).
For `CCn1cc(C(=O)OCC2=C(C(=O)O)N3C(=O)[C@@H](NC(=O)/C(=N/OC)c4csc(N)n4)C3SC2)c(=O)c2cc(F)c(N3CCN(C=O)CC3)cc21` (stereo partly drawn), the MIC in experiment [1] was greater than 128 µg/mL; in experiment [2] it was 8 µg/mL (≈ 10.8 µM); in [3], 32 µg/mL (≈ 43.1 µM); in experiment [5] it was 8 µg/mL (≈ 10.8 µM).
`CCn1cc(C(=O)O)c(=O)c2cc(F)c(N3CCCC3)cc21`: the MIC in [8] was 128 µg/mL (≈ 421 µM); in experiment [1] it was greater than 128 µg/mL; in experiment [6], 1 µg/mL (≈ 3.29 µM); in experiment [4], greater than 128 µg/mL; in [5], 0.063 µg/mL (≈ 0.207 µM).
For `CCn1cc(C(=O)OCC2=C(C(=O)O)N3C(=O)[C@@H](NC(=O)/C(=N/OC)c4csc(N)n4)C3SC2)c(=O)c2cc(F)c(N3CCSCC3)cc21` (stereo partly drawn), the MIC in [9] is 1 µg/mL (≈ 1.37 µM); in experiment [1], 128 µg/mL (≈ 175 µM); in [6], 2 µg/mL (≈ 2.73 µM); in [3], 8 µg/mL (≈ 10.9 µM); in experiment [4], 0.016 µg/mL (≈ 0.0219 µM); in experiment [7], less than 0.008 µg/mL. In experiment [5], this compound displayed an MIC of 0.5 µg/mL (≈ 0.683 µM).
`CC(=O)OCC1=C(C(=O)O)N2C(=O)[C@@H](NC(=O)COc3ccccc3)C2SC1` (stereo partly drawn): the MIC is greater than 128 µg/mL in [10]; 64 µg/mL (≈ 157 µM) in [11]; greater than 128 µg/mL in experiment [12]; greater than 128 µg/mL in experiment [13]; 64 µg/mL (≈ 157 µM) in experiment [14]; greater than 128 µg/mL in experiment [15]. Moreover, the MIC is greater than 128 µg/mL in experiment [16]; 0.25 µg/mL (≈ 0.615 µM) in [17]; 0.5 µg/mL (≈ 1.23 µM) in experiment [18]; 0.25 µg/mL (≈ 0.615 µM) in experiment [19]; 0.063 µg/mL (≈ 0.155 µM) in [20]; greater than 128 µg/mL in experiment [21]. Also, the MIC in [22] was 64 µg/mL (≈ 157 µM); in experiment [23], greater than 128 µg/mL; in experiment [24], greater than 128 µg/mL.
In the case of `O=C(COc1ccccc1)N[C@@H]1C(=O)N2C(C(=O)O)=C(COC(=O)c3cn(-c4ccc(F)cc4)c4cc5c(cc4c3=O)OCO5)CSC12` (stereo partly drawn), the MIC in experiment [25] is 64 µg/mL (≈ 95 µM); in experiment [8], 64 µg/mL (≈ 95 µM); in experiment [1] it was greater than 128 µg/mL; in experiment [4], 1 µg/mL (≈ 1.48 µM); in [7], 2 µg/mL (≈ 2.97 µM); in experiment [5] it was 64 µg/mL (≈ 95 µM).
Turning to `CCn1cc(C(=O)OCC2=C(C(=O)O)N3C(=O)[C@@H](NC(=O)COc4ccccc4)C3SC2)c(=O)c2cc(F)c(N3CCN(C=O)CC3)cc21` (stereo partly drawn), the MIC in [9] was found to be 128 µg/mL (≈ 185 µM); in experiment [26] it was 2 µg/mL (≈ 2.88 µM); in experiment [8], 8 µg/mL (≈ 11.5 µM); in experiment [1], 128 µg/mL (≈ 185 µM); in experiment [2] it was 4 µg/mL (≈ 5.77 µM); in experiment [5], 2 µg/mL (≈ 2.88 µM).

The values above are taken from ChEMBL document CHEMBL1125107, “Cephalosporin 3'-quinolone esters with a dual mode of action” (J Med Chem, 1990).
